Results published in paper PMC11522000 (Nature Microbiology, 2024).

Tests used:
[1] = Stability in intestinal S9 fraction; assay type: in vitro ADME; conditions: human
Procedure, shortened: (§1)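 Test compound added to intestinal S9 fraction of each species to start the reaction. Incubated in a shaking water bath at 37 °C, with samples taken at sequential timepoints. Samples quenched with ice-cold acetonitrile and analysed by LC-MS/MS. Half-life calculated from the rate of parent compound depletion.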

[2] = Stability in intestinal S9 fraction; assay type: in vitro ADME; conditions: rat
Procedure, shortened: as §1

[3] = tested on: C. parvum; experiment: Washout assay, nanoluciferase-expressing C. parvum; assay type: cell-based, Cryptosporidium parvum; conditions: exposure 2–6 h post infection
Procedure, shortened: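 HCT-8 cells were grown to ~90% confluence, then infected with 400 nanoluciferase-expressing oocysts per well. Before infection, oocysts were primed for excystation with 10 mM HCl in water (10 min, 37 °C), then 2 mM sodium taurocholate in DPBS with Ca/Mg (10 min, 16 °C). Luminescence was read over time. RLU taken soon after infection served as day 0 and was used to normalize each timepoint.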

[4] = Neonatal calf pharmacokinetics; assay type: in vivo; conditions: bovine, plasma, po, 10 mg/kg
Procedure, shortened: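 Calves were dosed orally at 10 mg/kg birth weight every 12 h, at least 2 h after feeding. On day 1, blood was drawn before dosing and at several timepoints up to 12 h.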

[5] = Stability in intestinal S9 fraction; assay type: in vitro ADME, calf; conditions: bovine
Procedure, shortened: as §1

[6] = In vivo pharmacokinetic analysis; parameters: species or system rat; conditions: portal vein cannulated rats, oral
[7] = In vivo pharmacokinetic analysis; parameters: species or system mouse
Procedure, shortened: (§2)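 Animals were male C57BL/6 mice (8–10 weeks), Wistar rats (8–10 weeks) and beagle dogs (12–14 weeks). Each received oral and i.v. doses, with plasma sampling for PK parameters.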

[8] = tested on: MDR-transfected MDCK cells; experiment: MDCK MDR1 permeability and efflux; assay type: in vitro ADME; conditions: MDCK MDR1, basolateral to apical
[9] = tested on: C. parvum; experiment: Live imaging of C. parvum in HCT-8 cells; assay type: cell-based, Cryptosporidium parvum; conditions: compound at 3 h post infection
[10] = tested on: C. parvum; experiment: Time-kill assay, nanoluciferase-expressing C. parvum; assay type: cell-based, Cryptosporidium parvum
[11] = Stability in intestinal S9 fraction; assay type: in vitro ADME; conditions: dog
Procedure, shortened: as §1

[12] = 2 weeks GLP rat toxicology study with toxicokinetics; assay type: in vivo; conditions: both, Wistar; for AUC(0-t): AUC0-8, rat
Procedure, shortened: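 Male and female Wistar rats were about 7–8 weeks old at receipt and 9–10 weeks old at the start of dosing. They were dosed for 2 weeks at 50, 250 and 1000 mg/kg/day, with toxicokinetic plasma sampling.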

[13] = molecular target: hCav1.2 (Homo sapiens, UniProt Q13936); experiment: Patch clamp Cav1.2 Quattro; assay type: cell-based
Procedure, shortened: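 Each channel was stably expressed in HEK293 cells and tested by patch clamp with a 7-point concentration-response.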

[14] = Lipophilicity; assay type: physicochemical
[15] = tested on: C. parvum; experiment: Neonatal calf efficacy study; assay type: in vivo, neonatal calves
Procedure, shortened: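 Infected neonatal calves received test compound orally by dosing syringe every 12 h for 7 days at 10 mg/kg birth weight, at least 2 h after feeding. Controls were vehicle-treated calves. The negative-control calf was sham-challenged so staff stayed blinded during dosing, clinical scoring of faecal consistency and faecal qPCR for oocysts.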

[16] = Plasma stability; assay type: in vitro ADME; conditions: dog
Procedure, shortened: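 Test compound was added to plasma and incubated at 37 °C in a shaking water bath, with samples taken at sequential timepoints. Samples were quenched with ice-cold acetonitrile and analysed by LC-MS/MS, and half-life was calculated from the depletion rate.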

[17] = In vivo pharmacokinetic analysis; conditions: male, Beagle, dog, plasma
Procedure, shortened: as §2

[18] = tested on: liver and duodenum; experiment: In vivo rat Comet assay; conditions: up to 2000 mg/kg/day
Procedure, shortened: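 Liver and duodenum were sampled near Tmax after the second dose for the Comet assay.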

[19] = tested on: C. parvum; experiment: DNA synthesis; assay type: cell-based, Cryptosporidium parvum; conditions: compound at 3 h post infection, EdU at 9 h
Procedure, shortened: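 HCT-8 cells were seeded at 5,000–25,000 per well on fibronectin-coated glass-bottom plates to reach 90–100% confluence, then infected with triggered oocysts. After 3 h at 37 °C, test compound or controls were added (DMSO neutral, cladosporin active) and incubation continued to about 9 h post infection. EdU was detected, vacuoles stained with VVL and nuclei with Hoechst, and wells imaged with a 40x objective.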

[20] = In vivo pharmacokinetics, all tested preclinical species; conditions: male, mouse, rat, dog, plasma, po
Procedure, shortened: as §2

[21] = Cytotoxicity assay; assay type: cell-based, human; conditions: human, HepG2 cells (ATCC CRL-10741), HepG2 CC50, 96 h
[22] = tested on: TK6 cells; experiment: In vitro micronucleus test in TK6 cells; assay type: cell-based
[23] = Plasma protein binding; assay type: in vitro ADME; conditions: rat
[24] = Hepatocytes metabolic stability; assay type: in vitro ADME; conditions: rat
Procedure, shortened: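 Test compound was incubated with liver microsomes or hepatocytes of each species, and parent depletion was quantified by LC-MS/MS. From this, in vitro half-life and intrinsic clearance were derived, along with predicted metabolic clearance and hepatic extraction ratio.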

[25] = male, C57BL/6, mouse, plasma, iv, 1 mg/kg
[26] = male, C57BL/6, mouse, plasma, po, 10 mg/kg
[27] = plasma, po, 1000 mg/kg/day, EDI048 1000 mg/kg/day, day 1
[28] = plasma, po, 1000 mg/kg/day, EDI048 1000 mg/kg/day, day 14

hCav1.2, sequence (P54289 957-1103): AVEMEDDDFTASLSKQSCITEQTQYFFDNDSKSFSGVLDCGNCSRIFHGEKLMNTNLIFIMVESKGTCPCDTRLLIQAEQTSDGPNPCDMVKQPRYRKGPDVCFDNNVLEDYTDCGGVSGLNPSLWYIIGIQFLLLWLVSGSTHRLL
hCav1.2, sequence (Q08289 whole entry, further chain): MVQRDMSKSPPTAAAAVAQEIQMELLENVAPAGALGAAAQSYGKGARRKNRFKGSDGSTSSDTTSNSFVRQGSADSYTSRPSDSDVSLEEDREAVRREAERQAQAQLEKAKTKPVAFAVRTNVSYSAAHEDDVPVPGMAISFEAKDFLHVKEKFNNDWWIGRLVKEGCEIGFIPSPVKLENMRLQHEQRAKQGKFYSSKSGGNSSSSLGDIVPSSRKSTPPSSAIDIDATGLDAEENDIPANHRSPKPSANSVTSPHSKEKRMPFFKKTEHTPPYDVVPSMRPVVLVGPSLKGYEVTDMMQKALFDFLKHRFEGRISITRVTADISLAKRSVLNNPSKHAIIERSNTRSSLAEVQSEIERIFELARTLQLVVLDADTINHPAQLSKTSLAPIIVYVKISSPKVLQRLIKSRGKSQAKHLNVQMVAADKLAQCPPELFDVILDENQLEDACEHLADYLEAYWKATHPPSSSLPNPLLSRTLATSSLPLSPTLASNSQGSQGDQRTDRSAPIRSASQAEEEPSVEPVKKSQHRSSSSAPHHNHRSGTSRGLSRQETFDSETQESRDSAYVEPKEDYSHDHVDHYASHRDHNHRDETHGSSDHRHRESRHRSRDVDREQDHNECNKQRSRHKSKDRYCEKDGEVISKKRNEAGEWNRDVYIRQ
hCav1.2, sequence (Q13936 whole entry): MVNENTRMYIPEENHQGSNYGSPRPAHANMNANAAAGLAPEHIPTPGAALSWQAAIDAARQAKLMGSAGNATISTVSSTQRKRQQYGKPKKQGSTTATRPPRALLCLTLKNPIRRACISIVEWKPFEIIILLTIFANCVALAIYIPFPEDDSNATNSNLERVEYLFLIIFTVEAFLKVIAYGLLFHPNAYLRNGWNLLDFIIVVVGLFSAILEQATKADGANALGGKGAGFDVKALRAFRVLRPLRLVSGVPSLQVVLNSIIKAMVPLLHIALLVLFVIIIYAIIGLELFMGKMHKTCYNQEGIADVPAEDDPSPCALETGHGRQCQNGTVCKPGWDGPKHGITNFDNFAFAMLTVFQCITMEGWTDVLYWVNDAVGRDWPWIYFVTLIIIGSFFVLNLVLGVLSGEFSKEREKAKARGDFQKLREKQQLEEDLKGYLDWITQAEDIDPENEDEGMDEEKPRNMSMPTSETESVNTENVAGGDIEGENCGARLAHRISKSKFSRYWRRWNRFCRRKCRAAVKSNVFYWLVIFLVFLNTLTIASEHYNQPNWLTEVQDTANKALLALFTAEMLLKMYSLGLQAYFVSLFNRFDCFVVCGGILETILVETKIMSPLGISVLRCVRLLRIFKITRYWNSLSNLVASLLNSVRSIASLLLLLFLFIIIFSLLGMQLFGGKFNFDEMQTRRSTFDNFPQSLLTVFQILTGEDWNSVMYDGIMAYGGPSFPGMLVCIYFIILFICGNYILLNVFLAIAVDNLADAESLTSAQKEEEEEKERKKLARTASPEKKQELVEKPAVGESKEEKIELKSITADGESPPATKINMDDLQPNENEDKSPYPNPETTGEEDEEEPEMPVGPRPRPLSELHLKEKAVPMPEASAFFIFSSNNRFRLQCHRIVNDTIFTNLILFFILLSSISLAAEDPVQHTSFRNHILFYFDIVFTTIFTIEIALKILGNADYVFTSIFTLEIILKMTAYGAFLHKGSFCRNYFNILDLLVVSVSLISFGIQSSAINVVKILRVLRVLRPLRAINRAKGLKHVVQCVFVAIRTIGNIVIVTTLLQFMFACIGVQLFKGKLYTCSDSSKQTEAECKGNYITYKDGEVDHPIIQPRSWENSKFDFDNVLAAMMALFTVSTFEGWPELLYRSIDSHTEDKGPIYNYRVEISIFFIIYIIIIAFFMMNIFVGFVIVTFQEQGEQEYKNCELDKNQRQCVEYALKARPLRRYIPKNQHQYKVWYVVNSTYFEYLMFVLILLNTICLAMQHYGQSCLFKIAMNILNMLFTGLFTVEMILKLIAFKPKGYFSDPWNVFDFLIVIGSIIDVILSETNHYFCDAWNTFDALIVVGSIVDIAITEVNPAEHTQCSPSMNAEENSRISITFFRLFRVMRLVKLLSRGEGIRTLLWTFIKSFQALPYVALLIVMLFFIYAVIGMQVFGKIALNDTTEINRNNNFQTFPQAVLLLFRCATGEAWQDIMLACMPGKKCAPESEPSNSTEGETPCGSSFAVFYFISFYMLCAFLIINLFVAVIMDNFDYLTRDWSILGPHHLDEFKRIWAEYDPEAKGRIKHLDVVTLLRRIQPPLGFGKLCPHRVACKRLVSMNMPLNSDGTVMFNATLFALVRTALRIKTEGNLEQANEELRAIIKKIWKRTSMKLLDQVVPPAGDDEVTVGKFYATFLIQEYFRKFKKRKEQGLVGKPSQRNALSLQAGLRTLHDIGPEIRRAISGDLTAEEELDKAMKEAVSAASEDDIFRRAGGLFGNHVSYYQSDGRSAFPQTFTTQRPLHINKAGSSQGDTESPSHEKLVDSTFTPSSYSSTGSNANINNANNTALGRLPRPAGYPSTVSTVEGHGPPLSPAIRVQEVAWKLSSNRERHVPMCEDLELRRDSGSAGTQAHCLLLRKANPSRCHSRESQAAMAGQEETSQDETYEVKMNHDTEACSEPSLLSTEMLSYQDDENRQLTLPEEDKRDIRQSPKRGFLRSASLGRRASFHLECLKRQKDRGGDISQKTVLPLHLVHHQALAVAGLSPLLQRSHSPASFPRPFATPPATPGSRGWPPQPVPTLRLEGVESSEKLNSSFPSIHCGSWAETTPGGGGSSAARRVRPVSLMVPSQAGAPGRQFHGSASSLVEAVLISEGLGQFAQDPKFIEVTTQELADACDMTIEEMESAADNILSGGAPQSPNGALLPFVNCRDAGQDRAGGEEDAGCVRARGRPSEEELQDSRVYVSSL
hCav1.2, sequence (P54289 25-956): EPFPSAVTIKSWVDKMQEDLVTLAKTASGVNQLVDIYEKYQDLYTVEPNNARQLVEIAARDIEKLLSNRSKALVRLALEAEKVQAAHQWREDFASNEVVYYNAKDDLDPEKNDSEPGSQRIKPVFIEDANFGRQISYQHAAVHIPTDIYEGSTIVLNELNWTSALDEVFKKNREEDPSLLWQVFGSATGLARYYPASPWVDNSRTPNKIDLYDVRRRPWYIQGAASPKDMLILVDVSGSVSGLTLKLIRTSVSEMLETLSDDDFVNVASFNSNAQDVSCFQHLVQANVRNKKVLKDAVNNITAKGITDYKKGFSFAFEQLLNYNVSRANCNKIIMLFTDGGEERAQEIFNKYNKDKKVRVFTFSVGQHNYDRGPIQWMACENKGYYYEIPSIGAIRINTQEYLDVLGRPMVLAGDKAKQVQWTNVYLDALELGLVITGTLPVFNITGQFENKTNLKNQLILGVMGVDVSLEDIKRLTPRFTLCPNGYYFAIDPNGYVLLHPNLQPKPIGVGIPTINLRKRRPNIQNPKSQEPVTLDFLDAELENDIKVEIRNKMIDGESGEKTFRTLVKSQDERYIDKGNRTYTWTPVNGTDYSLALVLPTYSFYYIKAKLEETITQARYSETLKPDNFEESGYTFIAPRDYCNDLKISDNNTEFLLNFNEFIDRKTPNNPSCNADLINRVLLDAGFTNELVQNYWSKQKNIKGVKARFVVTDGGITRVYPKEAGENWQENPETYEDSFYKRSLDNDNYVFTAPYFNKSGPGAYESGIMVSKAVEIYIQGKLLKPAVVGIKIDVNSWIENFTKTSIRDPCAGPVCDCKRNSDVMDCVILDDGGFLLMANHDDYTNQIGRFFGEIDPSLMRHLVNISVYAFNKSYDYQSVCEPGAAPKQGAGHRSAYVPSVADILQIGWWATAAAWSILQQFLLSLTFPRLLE

## CNC(=O)c1ccc(-c2cnn3ccc(C(=O)N(C)c4ccc(Cl)c(C(=O)OC)c4)cc23)cc1 [EDI048, methyl 2-chloro-5-(N-methyl-3-(4-(methylcarbamoyl)phenyl)pyrazolo[1,5-a]pyridine-5-carboxamido)benzoate]
[1]
  half-life: 3.92 h
[2]
  half-life: > 4 h
[3]
  washout: effect of 4 h exposure on parasite growth: does not affect parasite growth
[4]; infected calves with diarrhea
  Tmax: 12 h
[4]; uninfected healthy calves
  Tmax: 2 h
[5]
  half-life: 2.92 h
[6]
  portal vein concentration relative to systemic levels: ~ 40 fold
[7]; [25]
  AUC: 0.668 µM·h
  Vd: 1.05 L/kg
  clearance: 66.7 mL/min/kg
  half-life: 0.43 h
[7]; [26]
  AUC: 0.0204 µM·h
  Cmax: 8.4 nM
  Tmax: 1 h
  bioavailability: 0.4%
[7]; mouse, oral 1 mg/kg
  Cmax: <LLOQ
[7]; mouse, oral 3 mg/kg
  Cmax: <LLOQ
[8]
  Permeability B–A: 7.92 / 12.9 / 1.62 ×10^−6 cm s^−1
[9]
  live imaging of infected HCT-8 cells: parasites were arrested at the meront stage, preventing egress
[10]
  concentration achieving maximum rate of parasite elimination: ≥ 27 nM
[11]
  half-life: > 4 h
[12]; in vivo, po
  NOAEL at 14 days: 1000 mg/kg/day
[12]; plasma, oral, rat toxicity study
  Tmax: 0.5 h
[12]; [27]
  AUC(0-t): 11.1 ng·h/mL
  Tmax: 0.5 h
[12]; [28]
  AUC(0-t): 18.6 ng·h/mL
  Tmax: 0.5 h
[12]; plasma, po, 1000 mg/kg/day, Cmax, EDI048 1000 mg/kg/day, day 14
  Cmax: 4.13 ng/mL
[13]
  IC50: > 50 µM
[14]
  logD: 2.7
  logP: 3.65
[15]; 10 mg kg^−1 every 12 h, 7 days
  tolerability in calves: tolerated the full 7 day course of EDI048 treatment without compound-related abnormalities
[15]; P < 0.0001
  faecal consistency vs vehicle-treated calves: improved faecal consistency
[15]; P = 0.0062
  faecal oocyst shedding vs vehicle-treated calves: shed significantly fewer oocysts
[15]; calf model
  emergence of resistance during treatment: resistance did not emerge
[15]; post treatment
  time to signs of resolution of diarrhea: ≤ 48 h
[15]; up to 7 days
  recrudescence after cessation of treatment: No recrudescence of infection
[16]
  Plasma T1/2: > 2 h
[16]; Plasma T1/2, dog plasma
  half-life: > 4 h
[17]; iv, 0.1 mg/kg
  AUC: 0.0779 µM·h
  Vd: 1.54 L/kg
  clearance: 45.7 mL/min/kg
  half-life: 0.56 h
[17]; po, 0.3 mg/kg
  AUC: 0.0118 µM·h
  Cmax: 5.2 nM
  Tmax: 0.75 h
  bioavailability: 5.6%
[18]
  In vivo rat Comet assay: Negative^e
[19]
  DNA synthesis (EdU incorporation): does not affect DNA synthesis
[20]
  bioavailability: 0.4 to 5.6%
[21]
  CC50 at 96 h: 28.1 µM

## CN(C(=O)c1ccn2ncc(-c3ccc(C(N)=O)cc3)c2c1)c1ccc(C#N)cn1 [KDU731, 3–(4-carbamoylphenyl)-N-(5-cyanopyridin-2-yl)-N-methylpyrazolo [1,5-a]pyridine-5-carboxamide, reference compound]
[22]
  In vitro TK6 Micronucleus (MN) test: Negative
[23]
  % Plasma protein binding: 87.7%
[24]
  Hepatocytes ER: 36%
[24]; hepatocytes
  hepatocyte CLint: 6.9 µL/min/1e6 cells
